From PubChem BioAssay

Biological target: Muscarinic acetylcholine receptor M4 (Homo sapiens) (UniProt P08173)
Experiment: compounds altering M4/GIRK thallium flux, either direction, primary screen, M4 allosteric agonist project, cell-based, HEK293 M4/GIRK, BTC-AM (AID 625);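 further: thallium influx through GIRK channels coupled to M4 in HEK293 cells with BTC-AM dye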
Conditions: at 10 µM, actives lie on both sides;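 active means fluorescence slope after compound addition differing from the mean of all tested samples at 99.7% confidence, mostly higher but some lower; inactive means the rest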
How it was run: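 Material: M4/GIRK1/GIRK2 stable HEK293 cell line. Medium: pH 7.3 thallium assay buffer. Dosing: single compound concentration, 10 µM final. Schedule: 1 h dye loading, 2 min kinetic read. Measured by: kinetic fluorescence with BTC-AM dye. Read-out: post-addition slope, 15–24 s, of baseline-normalized fluorescence. Benchmarks: carbachol and DMSO controls.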

Muscarinic acetylcholine receptor M4 (Homo sapiens), sequence (P08173 whole entry, looked up): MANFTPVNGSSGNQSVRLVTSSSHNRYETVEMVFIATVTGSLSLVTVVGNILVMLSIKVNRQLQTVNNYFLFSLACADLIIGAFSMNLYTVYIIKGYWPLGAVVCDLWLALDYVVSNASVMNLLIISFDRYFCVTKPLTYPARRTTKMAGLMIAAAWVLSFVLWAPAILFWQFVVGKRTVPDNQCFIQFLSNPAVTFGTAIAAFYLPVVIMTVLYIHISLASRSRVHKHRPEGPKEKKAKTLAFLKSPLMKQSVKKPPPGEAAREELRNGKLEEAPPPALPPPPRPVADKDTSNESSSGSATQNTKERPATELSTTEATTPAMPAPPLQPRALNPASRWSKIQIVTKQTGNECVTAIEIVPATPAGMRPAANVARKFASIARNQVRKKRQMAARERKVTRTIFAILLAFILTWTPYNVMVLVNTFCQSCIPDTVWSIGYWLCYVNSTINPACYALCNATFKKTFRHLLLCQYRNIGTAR

Fluorescence slope, inactive:
O=C(OCc1cccs1)c1ccccc1NS(=O)(=O)c1ccc2c(c1)OCCO2 0.00639
O=C1NCCCc2c1no[n+]2[O-] 0.00512
CCOC(=O)c1cc2oc(C)cc2n1CC(=O)OC1CCCCC1 0.00678
Cc1cccc(-n2ncc(C#N)c2N)c1 0.00451
CC(=O)c1cc(-c2ccccc2)n(CC(=O)N2CCC(N3CCCCC3)CC2)c1C 0.00662
CN(C)S(=O)(=O)c1ccc(S(=O)(=O)Nc2ccc3c(c2)oc2ccccc23)cc1 0.00569
CCCCOC(=O)CSc1nc2c(cc1C#N)C(=O)CC(C)(C)C2 0.00537
Cc1ccc(S(=O)(=O)Cc2ccc(C(=O)NCCCN3CCN(C)CC3)o2)cc1 0.00533
Cc1onc(-c2c(Cl)cccc2Cl)c1C(=O)NCCCN1CCOCC1 0.00479
O=C(O)C1C2C=CC(O2)C1C(=O)NCc1ccc(Cl)cc1 (stereo unspecified) 0.0043
CC(C)OC(=O)CSc1nnnn1-c1ccc2c(c1)OCCO2 0.00598
CCOC(=O)Cc1nn2c(=O)cc(C)nc2s1 0.00652
O=C(CSc1ncnc2sc3c(c12)CCCCC3)NCc1ccco1 0.0063
CCCn1c(SCC(=O)Nc2cc(C)on2)nc2c1c(=O)n(C)c(=O)n2C 0.00431
O=C(CSc1ncnc2ccccc12)N1CCN(c2ccccc2)CC1 0.00572
Nc1ncnc2nc(SCCN3CCCCC3)[nH]c12 0.00574
